# In publication PMC12034291 (International Journal of Nanomedicine, 2025):
# Entries after “also recorded” stand apart in the source; their conditions may differ.
# Experiments:
# U87 cells = assay: CCK-8 cytotoxicity assay, U87 cells; type: cell-based, human
# In short: (§1)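 CCK-8 viability assay in cells grown in high-glucose DMEM with 10% FBS at 37°C, 5% CO2. Peptide alone was tested at 0, 15, 30, 60 and 120 μg/mL in medium with 10% serum. Blank wells received medium only. Because the test material carries a fluorescent label, parallel wells without CCK-8 gave a D(450) background, which was subtracted. Viability (%) = (experimental − blank)/(control − blank) × 100. Three independent repeats, mean ± SD, t-test/one-way ANOVA.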
# [1] = after combining with nanoprobes; cited from earlier work
# FLT4 = details: cited from earlier work
# [2] = tested on: FLT4 protein (U87 and U373 cells); assay: Fluorescent peptide in vitro binding / colocalization with FLT4; type: cell-based, human; details: FAM-labeled TMVP1; confocal, green and red light brightness 110
# [3] = cited from earlier work
# [4] = UV-visible spectrophotometry of TMVP1 coupling rate; type: physicochemical; details: FAM-labeled TMVP1
# In short: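 Coupling efficiency of the FAM-labelled peptide to liposomes was measured by UV-visible absorbance at 456 nm, before and after coupling. Coupling rate = (absorbance decrease)/(absorbance before coupling) × 100%. Liposome-bound peptide concentration was estimated from this rate.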
# HEB cells = assay: CCK-8 cytotoxicity assay, HEB cells; type: cell-based, human; details: TMVP1 0, 15, 30, 60, 120 μg/mL, P>0.05
# In short: as §1
# FLT4 protein = assay: Surface plasmon resonance; type: binding; details: TMVP1 10 mg/mL; FLT4 protein 0.6 mg/mL on CM5 chip
# In short: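 SPR on a […]. Recombinant FLT4 protein (0.6 mg/mL) was coupled directly to a CM5 chip as the solid phase. The peptide (10 mg/mL) was run as analyte in the mobile phase. The maximum binding response within 150 s was recorded in RU, where 1 RU = 1 pg/mm² surface change.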
absorbance after coupling TMVP1 ([4]; 456 nm),absorbance before coupling TMVP1 ([4]; 456 nm),"TMVP1 coupling rate ([4]; absorbance at 456 nm, (absorbance decrease before and after coupling)/(absorbance before coupling) × 100%)",TMVP1 concentration (from coupling rate) ([4]; estimated from coupling rate),binding affinity to FLT4 (in words) (FLT4 protein),Compound,"IC50 (U87 cells; Homo sapiens, U-87 MG, read-out: IC50 (cytotoxicity))",biocompatibility and in vivo stability [1],binding speed to FLT4 versus traditional monoclonal antibodies (FLT4),"fluorescence intensity, U87 versus U373 cell line [2]",immunogenicity versus traditional monoclonal antibodies [3],biological toxicity of peptide alone to HEB cells (HEB cells),"cytotoxicity of peptide alone towards U87 cells (U87 cells; CCK-8, U87 cells, TMVP1 0, 15, 30, 60, 120 μg/mL, P>0.05)"
,,,,,"Cn1nnc2c(C(N)=O)ncn2c1=O [TMZ, Temozolomide, reference compound]",48.4 µg/mL,,,,,,
0.069,0.296,76.68%,around 0.153 mg/mL,strong binding affinity,LARGR [TMVP1],,good biocompatibility and in vivo stability,faster binding speed,the fluorescence intensity in the U87 cell line was higher than in the U373 cell line,lower immunogenicity than traditional monoclonal antibodies,no significant biological toxicity,did not show significant cytotoxicity towards U87 cells; also recorded: no significant biological toxicity
